Test results reported in ChEMBL document CHEMBL3228025, “Synthesis and analgesic activities of some (4-substituted phenyl-1-piperazinyl)alkyl 2-aminobenzoates and 2-aminonicotinates” (J Med Chem, 1979).

Assays:
[1] = system: Mus musculus; assay: Analgesic activity in po dosed OF1 mouse assessed as dose required to double paw licking reaction time after 30 mins by hot plate test; assay type: functional; conditions: 0.5 h
Summary of the method: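 Male OF1 mice, 20 ± 2 g, given oral doses at several levels in 1% Tween 80 at 10 mL/kg, at least 10 per dose. After 30 min each mouse was placed on a metal plate at 56 °C and paw-licking latency was recorded. ED2 (dose doubling latency) was read graphically, with SEM and Dunnett's t versus controls.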

[2] = system: Mus musculus; assay: Analgesic activity in po dosed CD1 mouse assessed as inhibition of acetic acid-induced writhing administered 30 mins prior to acetic acid challenge measured after 15 mins; assay type: functional
Summary of the method: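 Male CD1 mice, 20 ± 2 g, randomly grouped and dosed orally at several levels (10 mL/kg, 1% Tween 80 vehicle), with at least two groups of six per dose. After 30 min, 0.6% acetic acid was given ip at 10 mL/kg, and writhes were counted per group over 15 min. ED50 (dose halving writhes) was read graphically, with no SEM computed.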

[3] = system: Rattus norvegicus; assay: Antiinflammatory activity in po dosed CD1 rat assessed as inhibition of carrageenan-induced paw edema administered 1 hr prior to carrageenan challenge measured after 3 hrs
[4] = Acute toxicity in po dosed CD1 mouse after 7 days; assay type: organism-based; conditions: in vivo
Summary of the method: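 Male CD1 mice, 20 ± 2 g, oral dosing at 10 mL/kg as an aqueous solution or suspension in 1% Tween 80 in distilled water. At least 10 animals per dose level, observed for 7 days. Oral LD50 calculated by the Litchfield–Wilcoxon method.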

Structure (SMILES)	ED2 [1]	ED50 [2]	ED40 [3]	LD50 at 168 h [4]
O=C(OCCN1CCN(c2cccc(C(F)(F)F)c2)CC1)c1ccccc1Nc1ccnc2cc(C(F)(F)F)ccc12 [ANTRAFENINE]	30 mg/kg	6 mg/kg	40 mg/kg	4000 mg/kg
Cc1c(Cl)cccc1Nc1ncccc1C(=O)OCCN1CCN(c2cccc(C(F)(F)F)c2)CC1		200 mg/kg	> 100 mg/kg	> 4000 mg/kg
COc1ccc(N2CCN(CCOC(=O)c3ccccc3Nc3ccnc4cc(Cl)ccc34)CC2)cc1	> 300 mg/kg	200 mg/kg	45 mg/kg	
O=C(OCCN1CCN(c2cccc(C(F)(F)F)c2)CC1)c1ccccc1Nc1ccnc2cc(OC(F)(F)F)ccc12	150 mg/kg	20 mg/kg	43 mg/kg	1500 mg/kg
O=C(OCCN1CCN(c2cccc(SC(F)(F)F)c2)CC1)c1ccccc1Nc1ccnc2cc(SC(F)(F)F)ccc12	200 mg/kg	60 mg/kg	180 mg/kg	
Cc1ccc(Cl)cc1N1CCN(CCOC(=O)c2ccccc2Nc2ccnc3cc(Cl)ccc23)CC1	> 300 mg/kg	15 mg/kg	30 mg/kg	> 4000 mg/kg
CC(CN1CCN(c2ccccc2)CC1)OC(=O)c1ccccc1Nc1ccnc2cc(Cl)ccc12 (stereo not given)	200 mg/kg	63 mg/kg	300 mg/kg	> 2000 mg/kg
O=C(OCCN1CCN(c2cccc(OC(F)(F)F)c2)CC1)c1ccccc1Nc1ccnc2cc(OC(F)(F)F)ccc12	> 300 mg/kg	70 mg/kg	75 mg/kg	3500 mg/kg
O=C(OCCN1CCN(c2cccc(Cl)c2)CC1)c1ccccc1Nc1cccc(SC(F)(F)F)c1		> 400 mg/kg	> 50 mg/kg	2000 mg/kg
O=C(OCC(O)CO)c1ccccc1Nc1ccnc2cc(Cl)ccc12 (stereo not given) [GLAFENINE]	> 600 mg/kg	56 mg/kg	30 mg/kg	
O=C(OCCN1CCN(c2ccccc2)CC1)c1ccccc1Nc1ccnc2cc(Cl)ccc12	200 mg/kg	75 mg/kg	120 mg/kg	4250 mg/kg
O=C(OCCN1CCN(c2ccccc2)CC1)c1ccccc1Nc1cccc(OC(F)(F)F)c1		> 400 mg/kg	150 mg/kg	2000 mg/kg
O=C(OCCCN1CCN(c2ccccc2)CC1)c1ccccc1Nc1ccnc2cc(Cl)ccc12	250 mg/kg	60 mg/kg	50 mg/kg	2000 mg/kg
O=C(OCCN1CCN(c2ccccc2)CC1)c1ccccc1Nc1ccnc2cc(C(F)(F)F)ccc12	300 mg/kg	30 mg/kg	40 mg/kg	2500 mg/kg
Cc1cccc(Nc2ccccc2C(=O)OCCN2CCN(c3ccccc3)CC2)c1C		90 mg/kg	> 50 mg/kg	4000 mg/kg
O=C(OCCN1CCN(c2cccc(Cl)c2)CC1)c1ccccc1Nc1ccnc2cc(Cl)ccc12	60 mg/kg	10 mg/kg	> 100 mg/kg	4000 mg/kg
Cc1c(N(C)C)c(=O)n(-c2ccccc2)n1C [AMINOPYRINE]	250 mg/kg	40 mg/kg	60 mg/kg	800 mg/kg
O=C(OCCN1CCN(c2ccccc2)CC1)c1ccccc1Nc1ccnc2c(Cl)cccc12	> 250 mg/kg	80 mg/kg	300 mg/kg	> 4000 mg/kg
O=C(OCCN1CCN(c2cccc(OC(F)(F)F)c2)CC1)c1ccccc1Nc1ccnc2cc(Cl)ccc12	> 300 mg/kg	120 mg/kg	50 mg/kg	4000 mg/kg
O=C(OCCN1CCN(c2cccc(C(F)(F)F)c2)CC1)c1ccccc1Nc1ccnc2cc(Cl)ccc12	150 mg/kg	24 mg/kg	40 mg/kg	
O=C(OCCN1CCN(c2cccc(C(F)(F)F)c2)CC1)c1ccccc1Nc1cccc(SC(F)(F)F)c1		300 mg/kg	> 50 mg/kg	> 4000 mg/kg

Structure (SMILES)	ED2 [1]	ED50 [2]	ED40 [3]	LD50 at 168 h [4]
Cc1ccc(Cl)cc1N1CCN(CCOC(=O)c2ccccc2Nc2ccnc3cc(C(F)(F)F)ccc23)CC1	> 300 mg/kg	20 mg/kg	65 mg/kg	3000 mg/kg
O=C(OCCN1CCN(c2cccc(Cl)c2)CC1)c1cccnc1Nc1cccc(SC(F)(F)F)c1		100 mg/kg	> 300 mg/kg	> 4000 mg/kg
O=C(OCCN1CCN(c2ccccc2)CC1)c1ccccc1Nc1ccnc2c(C(F)(F)F)cccc12	> 300 mg/kg	35 mg/kg	64 mg/kg	3000 mg/kg
O=C(OCCN1CCN(c2ccccc2)CC1)c1ccccc1Nc1ccnc2cc(OC(F)(F)F)ccc12	300 mg/kg	24 mg/kg	40 mg/kg	1300 mg/kg
O=C(OCCN1CCN(c2cccc(Cl)c2)CC1)c1ccccc1Nc1ccnc2cc(OC(F)(F)F)ccc12	300 mg/kg	20 mg/kg	85 mg/kg	4000 mg/kg
O=C(OCCN1CCN(c2cccc(C(F)(F)F)c2)CC1)c1cccnc1Nc1cccc(SC(F)(F)F)c1		250 mg/kg	> 50 mg/kg	> 4000 mg/kg
O=C(OCCN1CCN(c2cccc(OC(F)(F)F)c2)CC1)c1ccccc1Nc1ccnc2cc(C(F)(F)F)ccc12	> 300 mg/kg	20 mg/kg	50 mg/kg	3500 mg/kg
O=C(OCCN1CCN(c2ccccc2)CC1)c1ccccc1Nc1cccc(C(F)(F)F)c1		400 mg/kg	100 mg/kg	> 2000 mg/kg
O=C(OCCN1CCN(c2ccccc2)CC1)c1ccccc1Nc1ccnc2cc(SC(F)(F)F)ccc12	300 mg/kg	9 mg/kg	100 mg/kg	
Cc1cc(Nc2ccccc2C(=O)OCCN2CCN(c3ccccc3)CC2)c2ccc(Cl)cc2n1	300 mg/kg	110 mg/kg	> 200 mg/kg	4000 mg/kg
O=C(OCCN1CCN(c2cccc(SC(F)(F)F)c2)CC1)c1ccccc1Nc1ccnc2c(C(F)(F)F)cccc12	200 mg/kg	6 mg/kg	> 100 mg/kg	> 3000 mg/kg
O=C(OCCN1CCN(c2ccc(Cl)cc2)CC1)c1ccccc1Nc1ccnc2cc(Cl)ccc12	> 300 mg/kg	80 mg/kg	100 mg/kg	> 2000 mg/kg
O=C(O)c1ccccc1Nc1ccnc2cc(C(F)(F)F)ccc12	> 600 mg/kg	18 mg/kg		1000 mg/kg
O=C(OCCN1CCN(c2cccc(SC(F)(F)F)c2)CC1)c1ccccc1Nc1ccnc2cc(Cl)ccc12	200 mg/kg	120 mg/kg	30 mg/kg	3000 mg/kg
O=C(OCCN1CCN(c2cccc(Cl)c2)CC1)c1ccccc1Nc1ccnc2c(C(F)(F)F)cccc12	> 300 mg/kg	18 mg/kg	100 mg/kg	> 3000 mg/kg
O=C(OCCN1CCN(c2cc(C(F)(F)F)cc(C(F)(F)F)c2)CC1)c1ccccc1Nc1ccnc2cc(C(F)(F)F)ccc12	> 300 mg/kg	20 mg/kg	80 mg/kg	4000 mg/kg
Cc1ccc(C)c(N2CCN(CCOC(=O)c3ccccc3Nc3ccnc4cc(Cl)ccc34)CC2)c1	300 mg/kg	22 mg/kg	120 mg/kg	4000 mg/kg
O=C(OCCN1CCN(c2cccc(C(F)(F)F)c2)CC1)c1ccccc1Nc1ccnc2c(C(F)(F)F)cccc12	100 mg/kg	40 mg/kg	120 mg/kg	> 3000 mg/kg
O=C(OCCN1CCN(c2cccc(SC(F)(F)F)c2)CC1)c1ccccc1Nc1ccnc2cc(C(F)(F)F)ccc12	> 300 mg/kg	8 mg/kg	30 mg/kg	3750 mg/kg
O=C(OCCN1CCN(c2cccc(Cl)c2)CC1)c1ccccc1Nc1ccnc2cc(C(F)(F)F)ccc12	150 mg/kg	9 mg/kg	30 mg/kg	> 4000 mg/kg
